Format in all cases: nucleic-acid assay
Test [1] has as its system Nucleic Acid. The test is described as follows: Binding affinity to 5'-GCTAAAAAGATAGAGAGATCG-3'/5'- CGATCTCTCTATCTTTTTAGC-3' double stranded DNA assessed as melting temperature at 1.5 uM in sodium phosphate buffer at pH 7 by UV spectrophotometric analysis. In outline: (§1)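 UV melting of triplexes between each modified TFO and the 21-bp duplex target, in 7 mM sodium phosphate buffer (pH 7.0), 140 mM KCl and 10 mM MgCl₂. Each oligonucleotide at 1.5 µM final. Absorbance followed at 260 nm from 5 °C to 85 °C, scanned at 0.5 °C/min, to give Tm.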

Test [2] relates to Nucleic Acid. The test is described as follows: Binding affinity to 5'-GCTAAAAAGACAGAGAGATCG-3'/5'- CGATCTCTCTGTCTTTTTAGC-3' double stranded DNA assessed as change in melting temperature at 1.5 uM in sodium phosphate buffer at pH 7 by UV spectrophotometric analysis.
Test [3] has as its system Nucleic Acid. Nature of the test: Binding affinity to 5'-GCTAAAAAGAAAGAGAGATCG-3'/5'- CGATCTCTCTTTCTTTTTAGC-3' double stranded DNA assessed as melting temperature at 1.5 uM in sodium phosphate buffer at pH 7 by UV spectrophotometric analysis. Summed up:
as §1

In test [4] the test system is Nucleic Acid. The test is described as follows: Binding affinity to5'-GCTAAAAAGACAGAGAGATCG-3'/5'- CGATCTCTCTGTCTTTTTAGC-3' double stranded DNA assessed as melting temperature at 1.5 uM in sodium phosphate buffer at pH 7 by UV spectrophotometric analysis. Summed up: as §1
Test [5] has as its system Nucleic Acid. The test is described as follows: Binding affinity to 5'-GCTAAAAAGAGAGAGAGATCG-3'/5'- CGATCTCTCTCTCTTTTTAGC-3' double stranded DNA assessed as melting temperature at 1.5 uM in sodium phosphate buffer at pH 7 by UV spectrophotometric analysis. Summed up: as §1
In test [6] the test system is Nucleic Acid. The test is described as follows: Binding affinity to 5'-GCTAAAAAGATAGAGAGATCG-3'/5'- CGATCTCTCTATCTTTTTAGC-3' double stranded DNA assessed as melting temperature at 1.9 uM in sodium cacodylate buffer at pH 6.8 by UV spectrophotometric analysis. Summed up:
(§2)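 Each oligonucleotide at 1.9 µM final. Absorbance at 260 nm recorded from 5 °C to 85 °C at 0.5 °C/min; Tm taken from the melting profile.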

For test [7], the system named is Nucleic Acid. Nature of the test: Binding affinity to 5'-GCTAAAAAGAAAGAGAGATCG-3'/5'- CGATCTCTCTTTCTTTTTAGC-3' double stranded DNA assessed as melting temperature at 1.9 uM in sodium cacodylate buffer at pH 6.8 by UV spectrophotometric analysis. In outline: as §2
Test [8] deals with Nucleic Acid. The test is described as follows: Binding affinity to 5'-GCTAAAAAGAGAGAGAGATCG-3'/5'- CGATCTCTCTCTCTTTTTAGC-3' double stranded DNA assessed as melting temperature at 1.9 uM in sodium cacodylate buffer at pH 6.8 by UV spectrophotometric analysis. Summed up:
as §2

For test [9], the system named is Nucleic Acid. The test is described as follows: Binding affinity to 5'-GCTAAAAAGACAGAGAGATCG-3'/5'- CGATCTCTCTGTCTTTTTAGC-3' double stranded DNA assessed as melting temperature at 1.9 uM in sodium cacodylate buffer at pH 6.8 by UV spectrophotometric analysis. Summed up:
as §2

For orientation: ΔTm means the change in melting temperature against a reference sample. Consider `Cc1cn([C@H]2C[C@H](OP(=O)(O)OC[C@H]3O[C@@H](n4cc(C)c(=O)[nH]c4=O)C[C@@H]3OP(=O)(O)OC[C@H]3O[C@@H](n4cc(C)c(N)nc4=O)C[C@@H]3OP(=O)(O)OC[C@H]3O[C@@H](n4cc(C)c(=O)[nH]c4=O)C[C@@H]3OP(=O)(O)OC[C@H]3O[C@@H](n4cc(C)c(N)nc4=O)C[C@@H]3OP(=O)(O)OC[C@H]3O[C@@H](n4cc(C)c(=O)[nH]c4=O)C[C@@H]3OP(=O)(O)OC[C@H]3O[C@@H](c4cn(-c5ccc(C(=O)O)cc5)nn4)C[C@@H]3OP(=O)(O)OC[C@H]3O[C@@H](n4cc(C)c(=O)[nH]c4=O)C[C@@H]3OP(=O)(O)OC[C@H]3O[C@@H](n4cc(C)c(N)nc4=O)C[C@@H]3OP(=O)(O)OC[C@H]3O[C@@H](n4cc(C)c(=O)[nH]c4=O)C[C@@H]3OP(=O)(O)OC[C@H]3O[C@@H](n4cc(C)c(=O)[nH]c4=O)C[C@@H]3OP(=O)(O)OC[C@H]3O[C@@H](n4cc(C)c(=O)[nH]c4=O)C[C@@H]3OP(=O)(O)OC[C@H]3O[C@@H](n4cc(C)c(=O)[nH]c4=O)C[C@@H]3OP(=O)(O)OC[C@H]3O[C@@H](n4cc(C)c(=O)[nH]c4=O)C[C@@H]3O)[C@@H](COP(=O)(O)O[C@H]3C[C@H](n4cc(C)c(=O)[nH]c4=O)O[C@@H]3CO)O2)c(=O)nc1N`, for which the Tm was less than 10 °C in test [1], less than 10 °C in test [3], 21 °C in test [4] and less than 10 °C in test [5]. In addition, the ΔTm in test [2] was determined as 11 °C.
As to `Cc1cn([C@H]2C[C@H](OP(=O)(O)OC[C@H]3O[C@@H](n4cc(C)c(=O)[nH]c4=O)C[C@@H]3OP(=O)(O)OC[C@H]3O[C@@H](n4cc(C)c(N)nc4=O)C[C@@H]3OP(=O)(O)OC[C@H]3O[C@@H](n4cc(C)c(=O)[nH]c4=O)C[C@@H]3OP(=O)(O)OC[C@H]3O[C@@H](n4cc(C)c(N)nc4=O)C[C@@H]3OP(=O)(O)OC[C@H]3O[C@@H](n4cc(C)c(=O)[nH]c4=O)C[C@@H]3OP(=O)(O)OC[C@H]3O[C@@H](c4cn(-c5ccc(NC(N)=O)cc5)nn4)C[C@@H]3OP(=O)(O)OC[C@H]3O[C@@H](n4cc(C)c(=O)[nH]c4=O)C[C@@H]3OP(=O)(O)OC[C@H]3O[C@@H](n4cc(C)c(N)nc4=O)C[C@@H]3OP(=O)(O)OC[C@H]3O[C@@H](n4cc(C)c(=O)[nH]c4=O)C[C@@H]3OP(=O)(O)OC[C@H]3O[C@@H](n4cc(C)c(=O)[nH]c4=O)C[C@@H]3OP(=O)(O)OC[C@H]3O[C@@H](n4cc(C)c(=O)[nH]c4=O)C[C@@H]3OP(=O)(O)OC[C@H]3O[C@@H](n4cc(C)c(=O)[nH]c4=O)C[C@@H]3OP(=O)(O)OC[C@H]3O[C@@H](n4cc(C)c(=O)[nH]c4=O)C[C@@H]3O)[C@@H](COP(=O)(O)O[C@H]3C[C@H](n4cc(C)c(=O)[nH]c4=O)O[C@@H]3CO)O2)c(=O)nc1N`, the Tm in test [6] was found to be 18 °C; in test [7], 18 °C; in test [8] it was 17 °C; in test [1], 13 °C; in test [3], 12 °C; in test [4] it was 24 °C. Also, the Tm in [5] is 13 °C; in test [9], 29 °C. Besides, in test [2], the thermal shift (ΔTm) was found to be 11 °C.
Take `Cc1cn([C@H]2C[C@H](OP(=O)(O)OC[C@H]3O[C@@H](n4cc(C)c(=O)[nH]c4=O)C[C@@H]3OP(=O)(O)OC[C@H]3O[C@@H](n4cc(C)c(N)nc4=O)C[C@@H]3OP(=O)(O)OC[C@H]3O[C@@H](n4cc(C)c(=O)[nH]c4=O)C[C@@H]3OP(=O)(O)OC[C@H]3O[C@@H](n4cc(C)c(N)nc4=O)C[C@@H]3OP(=O)(O)OC[C@H]3O[C@@H](n4cc(C)c(=O)[nH]c4=O)C[C@@H]3OP(=O)(O)OC[C@H]3O[C@@H](n4cc(C)c(=O)[nH]c4=O)C[C@@H]3OP(=O)(O)OC[C@H]3O[C@@H](n4cc(C)c(=O)[nH]c4=O)C[C@@H]3OP(=O)(O)OC[C@H]3O[C@@H](n4cc(C)c(N)nc4=O)C[C@@H]3OP(=O)(O)OC[C@H]3O[C@@H](n4cc(C)c(=O)[nH]c4=O)C[C@@H]3OP(=O)(O)OC[C@H]3O[C@@H](n4cc(C)c(=O)[nH]c4=O)C[C@@H]3OP(=O)(O)OC[C@H]3O[C@@H](n4cc(C)c(=O)[nH]c4=O)C[C@@H]3OP(=O)(O)OC[C@H]3O[C@@H](n4cc(C)c(=O)[nH]c4=O)C[C@@H]3OP(=O)(O)OC[C@H]3O[C@@H](n4cc(C)c(=O)[nH]c4=O)C[C@@H]3O)[C@@H](COP(=O)(O)O[C@H]3C[C@H](n4cc(C)c(=O)[nH]c4=O)O[C@@H]3CO)O2)c(=O)nc1N`: the Tm came out at 21 °C in test [6]; 45 °C in test [7]; 22 °C in test [8]; 17 °C in [1]; 44 °C in [3]; 25 °C in test [4]. For the same compound, the Tm in test [5] came to 20 °C; in test [9], 28 °C.
On to `Cc1cn([C@H]2C[C@H](OP(=O)(O)OC[C@H]3O[C@@H](n4cc(C)c(=O)[nH]c4=O)C[C@@H]3OP(=O)(O)OC[C@H]3O[C@@H](n4cc(C)c(N)nc4=O)C[C@@H]3OP(=O)(O)OC[C@H]3O[C@@H](n4cc(C)c(=O)[nH]c4=O)C[C@@H]3OP(=O)(O)OC[C@H]3O[C@@H](n4cc(C)c(N)nc4=O)C[C@@H]3OP(=O)(O)OC[C@H]3O[C@@H](n4cc(C)c(=O)[nH]c4=O)C[C@@H]3OP(=O)(O)OC[C@H]3O[C@@H](c4cn(-c5ccccc5)nn4)C[C@@H]3OP(=O)(O)OC[C@H]3O[C@@H](n4cc(C)c(=O)[nH]c4=O)C[C@@H]3OP(=O)(O)OC[C@H]3O[C@@H](n4cc(C)c(N)nc4=O)C[C@@H]3OP(=O)(O)OC[C@H]3O[C@@H](n4cc(C)c(=O)[nH]c4=O)C[C@@H]3OP(=O)(O)OC[C@H]3O[C@@H](n4cc(C)c(=O)[nH]c4=O)C[C@@H]3OP(=O)(O)OC[C@H]3O[C@@H](n4cc(C)c(=O)[nH]c4=O)C[C@@H]3OP(=O)(O)OC[C@H]3O[C@@H](n4cc(C)c(=O)[nH]c4=O)C[C@@H]3OP(=O)(O)OC[C@H]3O[C@@H](n4cc(C)c(=O)[nH]c4=O)C[C@@H]3O)[C@@H](COP(=O)(O)O[C@H]3C[C@H](n4cc(C)c(=O)[nH]c4=O)O[C@@H]3CO)O2)c(=O)nc1N`, for which the Tm was 23 °C in test [6]; 19 °C in [7]; 17 °C in test [8]; 17 °C in [1]; less than 10 °C in [3]; 25 °C in test [4]. Moreover, the Tm in test [5] was less than 10 °C; in [9] it was 29 °C. For the same compound, the ΔTm in test [2] was 8 °C.

Values taken from ChEMBL document CHEMBL1949561, “Synthesis and triplex-forming ability of oligonucleotides bearing 1-substituted 1H-1,2,3-triazole nucleobases” (Bioorg Med Chem, 2011).
